# Screening results from PubChem BioAssay.
# Xi reactivation: activators of inactive X chromosome reactivation, primary screen, imaging, XiGFP fibroblasts, GFP high-content imaging, set 2; XiGFP mouse fibroblasts, % GFP-positive cells imaging, 3 d; cells co-treated with 5-aza-dC sensitizer; scaled so ellipticine positive control = 100%; activation, % at 7.58 µM; hit rate 0.055% among 360,000; AID 743238, 2013;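 active = mean normalized replicate activation at least 10% and every replicate at or above 10%; inconclusive = only one of the two criteria met; inactive = mean below 10% and not all replicates reach 10%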;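 note: 0% = median of on-plate neutral control wells and 100% = ellipticine 6 µM median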
#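 System: SV40-immortalized XiGFP fibroblast cells, line 68-5-11 / Incubation: 3-day compound exposure, then 15 min fixation at room temperature / Compound: single concentration per compound, delivered by pin transfer / Buffer or medium: DMEM plus 5-aza-dC sensitizer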
# MLL AF4-AF9 inh: inhibitors of AF4 peptide binding to AF9, primary screen, biochemical, AlphaScreen, biotin-AF4 peptide, FLAG-AF9, single point; inhibition, % at 10 µM; AID 651704, 2012; hit rate 0.47% among 350,000; Protein AF-9 (Homo sapiens), P42568;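 active = every replicate reaching a set inhibition limit, whatever the replicate mean, cut at about 25% in these data; inconclusive = mean inhibition reaches that limit but some replicates miss it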;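 note: 0% = plate neutral control median and 100% = total signal loss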
# Target sequence (P42568 whole entry, looked up): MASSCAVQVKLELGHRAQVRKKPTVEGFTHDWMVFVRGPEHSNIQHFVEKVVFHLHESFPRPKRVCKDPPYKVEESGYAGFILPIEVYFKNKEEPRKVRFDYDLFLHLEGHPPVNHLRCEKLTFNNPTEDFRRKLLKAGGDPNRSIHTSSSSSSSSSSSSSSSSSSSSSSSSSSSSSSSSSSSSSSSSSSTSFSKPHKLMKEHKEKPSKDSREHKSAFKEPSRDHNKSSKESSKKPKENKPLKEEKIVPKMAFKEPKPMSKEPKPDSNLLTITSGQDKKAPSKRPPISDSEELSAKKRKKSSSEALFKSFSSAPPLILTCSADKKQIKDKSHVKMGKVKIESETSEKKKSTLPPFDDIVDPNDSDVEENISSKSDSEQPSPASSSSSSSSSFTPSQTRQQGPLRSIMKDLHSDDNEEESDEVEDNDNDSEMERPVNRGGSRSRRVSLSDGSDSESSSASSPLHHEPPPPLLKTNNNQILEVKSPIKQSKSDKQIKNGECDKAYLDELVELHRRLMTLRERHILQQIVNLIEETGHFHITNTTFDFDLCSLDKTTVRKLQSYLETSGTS
# EWS-Fli inh: EWS/Fli-driven NR0B1 reporter inhibitors, primary screen, A673 cells, NR0B1 luciferase, luminescence, MLPCN library | viability-normalised | hit rate 0.67% among 350,000 | inhibition, % at 12.6 µM | AID 651661, 2012;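 active = mean inhibition of at least 50% after viability correction, with every replicate also passing that limit; inconclusive = mean reaches 50% but only one of two replicates passes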;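 note: firefly luciferase signal divided by Alamar Blue viability fluorescence both relative to DMSO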
# GSIS activator: GLuc luminescence reporter in INS-1E cells, primary screen for activators of glucose-dependent secretion of insulin. hit rate 0.61% among 370,000. activation, % at 16.6 µM. INS-1E GLuc reporter insulin secretion, 2-3 h;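 active = lowest replicate activation of at least 40%, so every replicate reaches that level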;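 note: 0% = median of neutral control wells and 100% = median of IBMX positive control wells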
# PAX8 inh HTS: inhibitors of PAX8-driven TPO luciferase reporter, primary screen, RMG-I cells, single concentration; SteadyGlo, 24 h; inhibition, % at 12.6 µM; hit rate 1.2% among 360,000; AID 652154, 2013;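 active = mean replicate inhibition at least 60% with every replicate also reaching 60%; inconclusive = only one of the two criteria is met; inactive = mean below 60% and not all replicates reaching 60%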;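 note: luciferase light reporting Pax8 driven TPO promoter activity; plate controls were median of neutral control wells for no effect and mitoxantrone controls for full effect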
# PGC1a acetyl inh: inhibitors of PGC1a acetylation signal, primary screen, cell-based, U2OS, AlphaScreen, inhibitor mode; AlphaScreen anti-acetyl-lysine; with virally co-expressed GCN5 acetyltransferase; inhibition, % at 15.6 µM; hit rate 0.17% among 350,000; AID 651687, 2012;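 active = every replicate shows inhibition of at least 40%; inconclusive = mean inhibition at least 40% but some replicate below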;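 note: 0% = neutral control wells and 100% = positive control wells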
# Active calls of the source: *; u = inconclusive; x = not tested or not shown; ! = not active in a repeat. This is a sample that favours compounds with a hit; in the whole collection about 2.1% have one here.
SMILES,Xi reactivation,MLL AF4-AF9 inh,EWS-Fli inh,GSIS activator,PAX8 inh HTS,PGC1a acetyl inh
C[C@@H]1CCCCO[C@H](CN(C)Cc2ccc(C(F)(F)F)cc2)[C@H](C)CN([C@@H](C)CO)C(=O)c2cc(NS(=O)(=O)c3ccc(F)cc3)ccc2O1,0,1,4,-9,83*,-10
Cc1nc2c(c(N3CCOCC3)n1)OCC(=O)N2,x,x,x,73*,x,x
Cn1ccc2c(N3CCCC3)cc3c(c21)C1CCC3C1 (centres undefined),0,30*,1,-15,-8,-4
COc1ccc(NC(=O)c2nc(C)c(C3(C)CC(c4ccccc4)=NO3)s2)cc1 (centres undefined),0,1,55*,-4,44,4
O=C1CN(Cc2ccc(F)cc2)C[C@@H]2[C@@H](c3ccc(Br)cc3)[C@@H](CO)N12,0,-5,4,-18,73*,-18
CC=Cc1ccc2n(c1=O)C[C@H]1N[C@@H]2[C@@H](C(=O)NCCc2ccccc2)[C@@H]1CO (mixture of isomers),1,-1,8,8,x,x
Fc1cccc(-c2nnn3c2nc(Cl)c2ccccc23)c1,0,0,-15,45*,-44,7
CC(C)C(=O)Nc1ccc2c(c1)C(=O)N(C)[C@@H]1CC[C@@H](CC(=O)NC3CCCC3)O[C@@H]1CO2,0,2,0,4,-1,2
O=C(Nc1ccc(F)cc1)Nc1cc(OCC(F)(F)F)cc(OCC(F)(F)F)c1,1,x,x,128*,83*,x
COc1ccc(CCNC(=O)CCNS(=O)(=O)c2cccc3nonc23)cc1OC,x,x,x,24,x,-1
Cc1ccc2c(c1)[C@H]1[C@H](CO2)[C@H](c2ccccc2)[C@]2(C)C(=O)Nc3ccc(F)cc3C(=O)N12,0,-1,56*,x,41,-11
CCN(CC)C(=O)Cn1cc(C(=O)C(=O)N2CCN(Cc3ccccc3)CC2)c2ccccc21,0,-6,6,60*,9,x
Cc1ccc(S(=O)(=O)N2CCN(C(=O)COC(=O)c3ccc(O)cc3)CC2)c(C)c1,0,-1,7,49*,11,-4
O=C(CC1CC1)N1CC(=O)N2[C@H](CO)[C@@H](c3ccc(C#Cc4ccccc4)cc3)[C@@H]2C1,0,6,-7,-5,x,-4
O=C(CCN1C(=O)/C(=C/c2ccccc2)SC1=S)NCCCN1CCOCC1,0,5,-17,-6,-2,56*
CO[C@H]1CN(C)C(=O)c2ccc(NC(=O)C3CC3)cc2OC[C@H](C)N(C(=O)Cc2ccccn2)C[C@@H]1C,0,-1,-4,-2,-5,-6
CCN(CC)c1ccc(/C=C/c2cc(-c3ccccc3)c3ccccc3n2)cc1,95*,-29,-5,0,-13,x
CCOc1ccc(N2C(=O)CC(S/C(N)=N/N=C/c3cccs3)C2=O)cc1 (centres undefined),0,x,x,54*,16,5
CN(C)C(=O)C[C@H]1C[C@@H]2c3cc(NC(=O)C4CCC4)ccc3O[C@@H]2[C@H](CO)O1,0,0,5,2,-5,15
Cc1ccc(Cn2ccsc2=NC(=O)CCl)cc1,1,-2,14,63*,114*,13
Cc1cccc[n+]1CC(=O)/C=C1\N(C)c2ccccc2C1(C)C,0,-2,75*,-87,40,8
O=C(C[C@@H]1CC[C@H]2[C@@H](COC[C@@H](O)CN2CC2CCCCC2)O1)NCc1ccc(F)cc1,0,1,70*,1,-23,-12
O=c1cnc2ccccc2n1Cc1ccc(Br)cc1,0,-1,-89,55,-62,-9
C[C@@H]1CN([C@@H](C)CO)C(=O)c2cc(C#CCC3CCCC3)cnc2O[C@@H]1CN(C)S(=O)(=O)c1cccs1,0,1,-15,-7,19,-3
COc1ccc(CSc2ncn[nH]2)cc1[N+](=O)[O-],0,x,x,61*,1,x
SMILES,Xi reactivation,MLL AF4-AF9 inh,EWS-Fli inh,GSIS activator,PAX8 inh HTS,PGC1a acetyl inh
Cc1cc(Br)cc(Cl)c1OC(=O)c1ccncc1,0,-3,-6,94*,0,23
CCC(=O)N1C[C@@H](C)[C@@H](OC)CN(C)C(=O)c2cc(NC(=O)NC(C)C)ccc2OC[C@H]1C,0,1,-4,-6,x,7
COc1cc(OC)cc(C(=O)NNC(=O)c2ccccn2)c1,0,-2,8,17,28,10
COc1ccc(S(=O)(=O)Nc2cccc3c2O[C@@H](CN(C)S(=O)(=O)c2ccc(OC)cc2)[C@H](C)CN([C@@H](C)CO)C3=O)cc1,x,3,-4,x,13,-4
COCC(=O)N1CCC2(CC1)CN(S(C)(=O)=O)[C@@H](CO)c1c2c2ccc(OC)cc2n1C,0,x,x,16,x,x
COc1ccccc1-c1cn(CC[C@H]2CC[C@@H](NC(=O)C3CCCC3)[C@H](CO)O2)nn1,0,-2,-1,8,x,-8
COc1ccc(NC(=O)Nc2ccc3c(c2)C(=O)N([C@H](C)CO)C[C@H](C)[C@H](CN(C)C(=O)NC(C)C)O3)cc1,0,2,-11,3,4,-2
COC(=O)C(CC#Cc1ccc2c(c1)[C@]1(C(=O)N2)[C@H](c2ccccc2OCCO)N2[C@H](c3ccccc3)[C@H](c3ccccc3)OC(=O)[C@H]2[C@@H]1C(=O)N1CCN(c2ncccn2)CC1)C(=O)OC,x,-1,60*,x,110*,-27
COc1ccc(C(=O)c2ccc(OC)c(OC)c2)cc1OC,x,x,x,x,12,x
CC(C)NC(=O)N(C)C[C@@H]1Oc2ccc(NC(=O)Cc3ccccc3)cc2C(=O)N([C@H](C)CO)C[C@@H]1C,0,-2,-2,5,-5,-1
CCn1nc(C(=O)Nc2ccc3nc(C)sc3c2)c2ccccc2c1=O,0,x,x,53*,-14,-2
CC(C)CC#Cc1ccc2c(c1)O[C@H](CN(C)Cc1ccncc1)[C@@H](C)CN([C@H](C)CO)S2(=O)=O,-1,1,28,-33,21,1
C[C@H]1CN([C@@H](C)CO)C(=O)c2cc(NC(=O)Nc3ccc(F)cc3)ccc2O[C@@H]1CN(C)C(=O)Nc1cccc2ccccc12,0,-2,-3,-8,-15,-1
CCCCCCN(C(=O)CCCN1C(=O)NC(c2ccc([N+](=O)[O-])cc2)C(C(=O)OCc2ccccc2)=C1C)C(C)C(=O)NCCCC (centres undefined),x,x,x,x,x,-9
CCCN(C)C[C@@H]1Oc2cc(C#CCC3CCCC3)ccc2S(=O)(=O)N([C@H](C)CO)C[C@H]1C,0,x,43,-1,71*,-8
COc1ccc(NC(=O)Nc2ccc3c(c2)C(=O)N([C@H](C)CO)C[C@@H](C)[C@H](CN(C)Cc2ccc(Oc4ccccc4)cc2)O3)cc1,0,-3,-4,-8,-50,-7
O=S(=O)(c1cccs1)N1CN(C2CCCCC2)c2nc3ccccc3nc21,0,4,-3,80*,6,-13
